Laboratory results: PubChem BioAssay
Calls of active or inactive are those of the source.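 How the source made its calls, unless noted: active means a full or partial loss of lipid-probe fluorescence in the fish gall bladder, intestine or both, judged by eye; inactive means no fluorescence loss, or compound toxic to the fish.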

Columns and labels:
[1] = inhibitors of TNFa-induced NFkB p65 translocation, primary screen, imaging, HUVEC, MLSMR starter and 10KST1 sets (AID 438;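 active means inhibition above 20% together with a positive visual image hit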;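 further: compound added about 3h40 before a 20 min TNFalpha stimulation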;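 on inhibition: signal is the nuclear over cytoplasmic p65 intensity ratio per well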); conditions: HUVEC TNFa-induced p65 nuclear translocation; cell count: measured here: nuclei count (cytotoxicity indicator), at 2.08 µM; inhibition: at 2 µM, stronger effect = higher value, 0% TNFa-plus-vehicle, 100% no-TNFa wells
[2] = endothelial E-selectin expression blockers – imaging, HUVEC, immunofluorescence, MLSMR starter and 10KST1 sets, primary screen (AID 487;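 active means visually confirmed hit in the image check and inhibition above 20%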;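 on inhibition: signal is fraction of cell area covered by stained E-selectin grains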;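 on nuclei count: 100% = median nuclei count of all wells on the same plate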); conditions: HUVEC TNFalpha-induced E-selectin immunofluorescence imaging, at 2 µM; inhibition: stronger effect = higher value; nuclei count: measured here: cell number, toxicity
[3] = Primary imaging screen for DUSP6 inhibitors that restore phospho-Erk in transfected HeLa cells, chemical complementation (AID 609;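 active means compounds giving at least 50% inhibition in the cell-based MKP-3 phosphatase rescue imaging test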;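 on inhibition: phospho-Erk level distribution per well compared with pooled transfected vehicle control wells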); conditions: HeLa MKP-3 transfected, phospho-Erk imaging KS statistic, at 10 µM, cells stimulated with TPA for 15 min
[4] = biological target: Dual specificity protein phosphatase 6 (Homo sapiens) (UniProt Q16828); assay: as above; conditions: HeLa MKP-3 transfected, phospho-Erk imaging KS statistic; at 10 µM; stronger effect = higher value; cells stimulated with TPA for 15 min
[5] = biological target: Voltage-gated potassium channel subunit beta-2 (Rattus norvegicus) (UniProt P62483); assay: inhibitors of rat Kvbeta2 reductase activity – biochemical, NADPH fluorescence, primary screen (AID 622;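 active means fluorescence slope higher than the sample average by over 3 SD, cut at about -0.22 in these data, passing the limit was not always enough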;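 further: slope of raw intensity against log time taken from 70 to 1610 s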); conditions: recombinant KvBeta, 4-cyanobenzaldehyde reduction, at 10 µM, stronger effect = higher value
[6] = biological target: Voltage-gated potassium channel subunit beta-2 (Rattus norvegicus) (UniProt P62483); assay: enhancers of rat Kvbeta2 NADPH turnover – biochemical, NADPH fluorescence, primary screen (AID 623;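 active means NADPH fluorescence slope more negative than the mean of all samples by about 3 SD, 99.7% confidence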;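 further: fluorescence intensity change per second fitted from 20 to 320 s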); conditions: Recombinant KvBeta, NADPH fluorescence decrease slope, 10 min; at 10 µM; stronger effect = lower value
[7] = biological target: Alpha-2C adrenergic receptor (Homo sapiens) (UniProt P18825); assay: compounds altering alpha2C-coupled GIRK flux – cell-based, HEK293 alpha2C/GIRK1/2, thallium flux, primary screen (AID 624;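 active means fluorescence slope after compound addition differing from the mean of all screened samples at 99.7% confidence, in either direction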;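 further: slope of fluorescence ratio to pre-addition baseline per second over 15 to 24 s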); conditions: thallium flux BTC fluorescence, at 10 µM, actives lie on both sides
[8] = inhibitors of larval lipid processing in zebrafish, primary screen, whole organism, PED6 fluorescence, gall bladder and intestine (AID 686); conditions: Zebrafish larvae PED6 lipid processing, fluorescence scoring; screened at 20 µM (by protocol);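 further: larvae 5 to 7 days old with five fish per well; signal comes from phospholipase A2 cleavage of quenched PED6 carried via bile; overnight exposure to compound and PED6 before scoring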
How it was run: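 System: live zebrafish larvae aged 5-7 days, whole organism; measure: graded gall bladder and intestinal fluorescence inhibition per well; incubation: overnight exposure; reagent: ingested quenched lipid PED6 at 100 nM; signal: By-eye fluorescence microscopy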

[9] = loss of swimming-algae plug formation – whole organism, Chlamydomonas reinhardtii, WT vs cilia-less mutant, absorbance, 96-well, primary screen (AID 463189;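 active means inhibition at or above 50% relative to wild type and mutant plate controls; inactive means inhibition below 50%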;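 further: 0% = wild type cc124 cells in DMSO and 100% = ciliumless bld1 mutant cells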); conditions: Chlamydomonas reinhardtii gravitaxis, OD600 absorbance, 2 days; at 10 µM; stronger effect = higher value
[10] = measured here: cell density z-score
[11] = measured here: nuclear c-Myc green intensity z-score
[12] = measured here: nuclear pErk red intensity z-score, stronger effect = higher value

Sequence of Alpha-2C adrenergic receptor (Homo sapiens) (P18825 whole entry, looked up): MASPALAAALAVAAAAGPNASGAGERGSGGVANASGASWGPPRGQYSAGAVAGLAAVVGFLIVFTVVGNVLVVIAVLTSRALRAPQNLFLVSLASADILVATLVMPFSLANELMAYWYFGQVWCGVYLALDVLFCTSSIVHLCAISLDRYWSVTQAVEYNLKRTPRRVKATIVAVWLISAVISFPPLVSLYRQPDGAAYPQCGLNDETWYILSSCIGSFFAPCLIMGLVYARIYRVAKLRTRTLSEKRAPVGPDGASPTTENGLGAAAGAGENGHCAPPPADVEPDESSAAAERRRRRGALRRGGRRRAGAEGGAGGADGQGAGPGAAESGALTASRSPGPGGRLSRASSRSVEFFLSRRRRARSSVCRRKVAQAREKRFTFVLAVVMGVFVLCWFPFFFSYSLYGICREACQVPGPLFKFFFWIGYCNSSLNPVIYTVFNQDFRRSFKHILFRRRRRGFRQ
Sequence of Voltage-gated potassium channel subunit beta-2 (Rattus norvegicus) (P62483 whole entry, looked up): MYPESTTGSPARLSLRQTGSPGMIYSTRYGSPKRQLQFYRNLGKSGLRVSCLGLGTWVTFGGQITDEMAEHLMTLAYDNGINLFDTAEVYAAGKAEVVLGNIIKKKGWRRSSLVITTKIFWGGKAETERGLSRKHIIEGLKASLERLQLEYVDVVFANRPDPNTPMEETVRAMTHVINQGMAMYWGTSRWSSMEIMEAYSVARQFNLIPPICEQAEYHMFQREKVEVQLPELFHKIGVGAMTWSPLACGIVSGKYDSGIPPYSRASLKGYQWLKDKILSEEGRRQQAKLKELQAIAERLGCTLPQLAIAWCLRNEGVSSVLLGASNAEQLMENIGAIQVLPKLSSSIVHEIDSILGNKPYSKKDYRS
Sequence of Dual specificity protein phosphatase 6 (Homo sapiens) (Q16828 whole entry, looked up): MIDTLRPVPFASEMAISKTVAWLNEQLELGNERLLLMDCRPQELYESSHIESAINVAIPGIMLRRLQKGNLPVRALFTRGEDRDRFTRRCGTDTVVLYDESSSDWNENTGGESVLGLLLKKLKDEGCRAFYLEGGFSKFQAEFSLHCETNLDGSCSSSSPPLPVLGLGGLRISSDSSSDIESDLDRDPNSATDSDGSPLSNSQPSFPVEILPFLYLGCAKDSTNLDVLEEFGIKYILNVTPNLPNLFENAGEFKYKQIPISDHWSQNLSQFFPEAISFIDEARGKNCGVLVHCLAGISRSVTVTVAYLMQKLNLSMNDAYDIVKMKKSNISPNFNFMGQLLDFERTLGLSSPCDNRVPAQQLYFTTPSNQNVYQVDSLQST

| SMILES | cell count [1] | inhibition [1] | inhibition [2] | nuclei count [2] [%] | z-score [3, 10] | z-score [3, 11] | z-score [3, 12] | inhibition [4] | fluorescence slope [5] | NADPH fluorescence slope [6] | slope [7] | outcome [8] | inhibition [9] |
| --- | --- | --- | --- | --- | --- | --- | --- | --- | --- | --- | --- | --- | --- |
| CCOP(=O)(c1ccccc1)C1(C#N)CCCC1 (stereo unspecified) | 492 | -9.6% (inactive) | -215% (inactive) | 150 | -1.11 | -1.86 | 0.943 | -3.98% (inactive) | -0.513 (inactive) | -0.000169 (inactive) | 0.00467 (inactive) | inactive; toxic | 4.97% (inactive) |
| Cn1c(=O)c2c3c(sc2n2c(SCC(N)=O)nnc12)CC(C(C)(C)C)CC3 (stereo unspecified) | 508 | -9.7% (inactive) | -30% (inactive) | 91.7 | 1.25 | -0.417 | 0.675 | 3.56% (inactive) | -0.371 (inactive) | 6.2e-07 (inactive) | 0.00521 (inactive) | inactive | 92.5% (active) |
| c1coc(-c2nnc3sc(C4CCCCC4)nn23)c1 | 653 | -0.1% (inactive) | -85.2% (inactive) | 170 | -0.617 | -0.759 | -0.627 | 1.12% (inactive) | -0.451 (inactive) | -0.000143 (inactive) | 0.00424 (inactive) | inactive | 77.6% (active) |
| COCCNc1nc2c(c(=O)n(Cc3ccc(OC)cc3)c(=O)n2C)n1C | 357 | -17.8% (inactive) | -26.3% (inactive) | 128 | 0.697 | 0.778 | -0.00517 | 4.37% (inactive) | -0.32 (inactive) | 7.3e-06 (inactive) | 0.00535 (inactive) | inactive | 15.2% (inactive) |
| COCCCNC(=O)C(C#N)c1nc2ccccc2nc1N1CCN(Cc2ccccc2)CC1 (stereo unspecified) | 630 | -5.8% (inactive) | -33.3% (inactive) | 156 | -0.882 | -0.494 | -0.556 | -8.27% (inactive) | -0.472 (inactive) | -0.00034 (inactive) | 0.00118 (inactive) | inactive | 33.7% (inactive) |
| c1ccc(-c2nnc3sc(Cc4cccs4)nn23)cc1 | 602 | -16% (inactive) | -149% (inactive) | 174 | 0.71 | -1.88 | -0.974 | 11.9% (inactive) | -0.467 (inactive) | -0.000133 (inactive) | 0.00581 (inactive) | active; no signal in gallbladder only | 21.4% (inactive) |
| COc1ccc(C2C(C#N)=C(N)SC(N)=C2C#N)cc1OC | 280 | -16.8% (inactive) | -21.6% (inactive) | 85.8 | 0.114 | 1.01 | -1.06 | -10.5% (inactive) | -0.401 (inactive) | -5.5e-05 (inactive) | 0.00592 (inactive) | inactive | -3.02% (inactive) |
| Cc1nc2oc(C(=O)c3ccc(Br)cc3)c(N)c2c2c1COC(C)(C)C2 | 643 | -7.3% (inactive) | -142% (inactive) | 119 | 0.13 | -0.803 | -0.664 | 24.7% (inactive) | -0.532 (inactive) | -5.4e-05 (inactive) | 0.00462 (inactive) | inactive | 39.3% (inactive) |
| CC(C)N1CC=C2C(C#N)=C(N)C(C#N)(C#N)C(c3ccccc3)C2C1 (stereo unspecified) | 535 | -3.2% (inactive) | -126% (inactive) | 218 | 0.674 | 3.57 | 1.58 | 68.6% (inactive) | -0.366 (inactive) | -2.3e-05 (inactive) | 0.000192 (inactive) | inactive | 11.1% (inactive) |
| COc1cc(C2CC(C(F)(F)F)n3ncc(C(=O)O)c3N2)cc(OC)c1OC (stereo unspecified) | 515 | -6.9% (inactive) | 18.3% (inactive) | 119 | -0.754 | 0.674 | 1.11 | -2.07% (inactive) | -0.517 (inactive) | -9.9e-05 (inactive) | 0.0046 (inactive) | inactive | -0.326% (inactive) |
| COc1nc(NS(=O)(=O)c2ccc(C)cc2)nc(C)c1Cl | 718 | 3.9% (inactive) | -62.9% (inactive) | 170 | -1.13 | 1.46 | -0.341 | 1.48% (inactive) | -0.346 (inactive) | -3.1e-05 (inactive) | 0.00526 (inactive) | inactive | -6.39% (inactive) |
| CCCCCc1nc2sc3c(c2c(=O)n1N)CCC3 | 632 | -11.1% (inactive) | 46.3% (inactive) | 166 | -1.49 | 2.03 | 1.67 | -9.7% (inactive) | -0.507 (inactive) | -0.000102 (inactive) | 0.00473 (inactive) | inactive | 68.1% (active) |
| CCOP(=O)(c1ccccc1)c1nc(-c2ccc(F)cc2)oc1N1CCCCC1 (stereo unspecified) | 658 | 1.8% (inactive) | -100% (inactive) | 136 | 0.739 | -0.227 | 1.53 | 4.25% (inactive) | -0.529 (inactive) | -0.000105 (inactive) | 0.00389 (inactive) | inactive | 2.55% (inactive) |
| Cc1nn(-c2cccc(Cl)c2)c2c1C(c1ccncc1)C(C#N)=C(N)O2 (stereo unspecified) | 374 | -13.7% (inactive) | -56% (inactive) | 98.8 | -2.16 | -0.307 | -1.54 | 2.46% (inactive) | -0.382 (inactive) | 4.7e-05 (inactive) | 0.00526 (inactive) | inactive | -1.15% (inactive) |
| Cc1cc2c(c(=O)n1Cc1cccnc1)C(c1ccccc1)C(C#N)=C(N)O2 (stereo unspecified) | 550 | -28.8% (inactive) | -50% (inactive) | 160 | -0.164 | -2.06 | -1.42 | -6.06% (inactive) | -0.537 (inactive) | -2.7e-05 (inactive) | 0.00757 (inactive) | inactive | 22.9% (inactive) |
| N#CCSc1nc2c(cc1C#N)CCCCCC2 | 603 | -18.1% (inactive) | 46.1% (inactive) | 147 | 0.833 | -0.157 | -0.809 | 2.92% (inactive) | -0.354 (inactive) | -8.7e-06 (inactive) | 0.0055 (inactive) | inactive | 19.7% (inactive) |
| N#Cc1nc(-c2ccc(Cl)cc2)oc1N1CCCCC1 | 424 | -5.8% (inactive) | -41.2% (inactive) | 138 | -0.0904 | -0.228 | 0.966 | 9.61% (inactive) | -0.394 (inactive) | -1.7e-05 (inactive) | 0.00666 (inactive) | inactive | 20% (inactive) |
